Reference: PubChem BioAssay
Calls of active or inactive are those of the source.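 How the source made its calls, unless noted: active means fluorescence slope higher than the sample average by over 3 SD (cut at about -0.22 in these data, passing the limit was not always enough); inactive means the rest.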

Experiments:
[1] = inhibitors of TNFa-induced NFkB p65 translocation, primary screen, imaging, HUVEC, MLSMR starter and 10KST1 sets (AID 438;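 active means inhibition above 20% together with a positive visual image hit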;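 further: compound added about 3h40 before a 20 min TNFalpha stimulation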;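 on inhibition: signal is the nuclear over cytoplasmic p65 intensity ratio per well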); details: HUVEC TNFa-induced p65 nuclear translocation; cell count: measured here: nuclei count (cytotoxicity indicator), at 2.08 µM; inhibition: at 2 µM, stronger effect = higher value, 0% TNFa-plus-vehicle, 100% no-TNFa wells
[2] = reduction of polyQ htt aggregates in cells – imaging, exon1htt(103Q)mCFP cells, high-content imaging, primary screen (AID 483;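 active means visual image review flags a hit and inhibition of aggregation exceeds 20%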;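 further: compound exposure lasted 3 days before fixation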;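 on nuclei count: percent of the per-plate median nuclei count of sample wells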); details: exon1htt(103Q)mCFP cell line, aggregate imaging, at 2 µM; inhibition of aggregation: stronger effect = higher value; nuclei count: measured here: cell count, toxicity
[3] = endothelial E-selectin expression blockers – imaging, HUVEC, immunofluorescence, MLSMR starter and 10KST1 sets, primary screen (AID 487;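 active means visually confirmed hit in the image check and inhibition above 20%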;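 on inhibition: signal is fraction of cell area covered by stained E-selectin grains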;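 on nuclei count: 100% = median nuclei count of all wells on the same plate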); details: HUVEC TNFalpha-induced E-selectin immunofluorescence imaging, at 2 µM; inhibition: stronger effect = higher value; nuclei count: measured here: cell number, toxicity
[4] = target: Voltage-gated potassium channel subunit beta-2 (Rattus norvegicus) (UniProt P62483); assay: inhibitors of rat Kvbeta2 reductase activity – biochemical, NADPH fluorescence, primary screen (AID 622); details: recombinant KvBeta, 4-cyanobenzaldehyde reduction, at 10 µM, stronger effect = higher value;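 further: slope of raw intensity against log time taken from 70 to 1610 s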
[5] = target: Voltage-gated potassium channel subunit beta-2 (Rattus norvegicus) (UniProt P62483); assay: enhancers of rat Kvbeta2 NADPH turnover – biochemical, NADPH fluorescence, primary screen (AID 623;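 active means NADPH fluorescence slope more negative than the mean of all samples by about 3 SD, 99.7% confidence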;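 further: fluorescence intensity change per second fitted from 20 to 320 s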); details: Recombinant KvBeta, NADPH fluorescence decrease slope, 10 min; at 10 µM; stronger effect = lower value
[6] = target: Muscarinic acetylcholine receptor M4 (Homo sapiens) (UniProt P08173); assay: M4-linked GIRK flux change, two-sided – cell-based, HEK293 M4/GIRK, thallium flux, BTC-AM, M4 allosteric agonist project, primary screen (AID 625;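 active means fluorescence slope after compound addition differing from the mean of all tested samples at 99.7% confidence, mostly higher but some lower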;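 further: thallium influx through GIRK channels coupled to M4 in HEK293 cells with BTC-AM dye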); details: at 10 µM, actives lie on both sides
How it was run: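 Material: HEK293 cells with M4 receptor and GIRK channels; Times: cells overnight at 37 °C, BTC-AM loading 1 h, reads 2 min total; Technique: kinetic BTC-AM fluorescence sampled at 1 Hz, 10 s pre-addition baseline; Read-out basis: slope over 15–24 s of trace normalized to starting intensity; Controls: carbachol positive, DMSO negative.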

[7] = blockers of RIG-like receptor reporter activation – cell-based, Sendai virus stimulus, luciferase, 10K MLSCN set, TLR/RLR signaling modifier project, primary screen (AID 602276;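 active means inhibition at or above 50% at 10 µM; inactive means inhibition below 50%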;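 further: firefly luciferase from ISG56 promoter only with Renilla not read in this screen; 0% = Sendai virus plus DMSO and 100% = medium plus DMSO without virus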); details: HEK293 RL24 IRF3 luciferase reporter, at 10 µM, stronger effect = higher value
[8] = TLR3 IRF3 reporter activation blockers – cell-based, poly I:C stimulus, luciferase, 10K MLSCN set, primary screen (AID 602277;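 active means inhibition of the reporter signal at or above 50%; inactive means inhibition below 50%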); details: HEK293-TLR3 RL24 IRF3 luciferase reporter, at 10 µM, stronger effect = higher value

Chain of Voltage-gated potassium channel subunit beta-2 (Rattus norvegicus) (P62483 whole entry, looked up): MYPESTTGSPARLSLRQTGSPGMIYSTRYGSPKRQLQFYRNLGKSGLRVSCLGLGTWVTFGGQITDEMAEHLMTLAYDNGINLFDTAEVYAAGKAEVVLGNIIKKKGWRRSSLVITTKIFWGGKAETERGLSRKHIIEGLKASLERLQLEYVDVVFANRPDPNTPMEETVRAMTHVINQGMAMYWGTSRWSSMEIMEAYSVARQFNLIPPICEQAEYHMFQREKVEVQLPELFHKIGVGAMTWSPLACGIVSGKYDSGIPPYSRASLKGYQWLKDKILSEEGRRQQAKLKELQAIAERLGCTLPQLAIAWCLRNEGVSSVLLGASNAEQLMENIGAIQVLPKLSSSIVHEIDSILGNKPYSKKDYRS
Chain of Muscarinic acetylcholine receptor M4 (Homo sapiens) (P08173 whole entry, looked up): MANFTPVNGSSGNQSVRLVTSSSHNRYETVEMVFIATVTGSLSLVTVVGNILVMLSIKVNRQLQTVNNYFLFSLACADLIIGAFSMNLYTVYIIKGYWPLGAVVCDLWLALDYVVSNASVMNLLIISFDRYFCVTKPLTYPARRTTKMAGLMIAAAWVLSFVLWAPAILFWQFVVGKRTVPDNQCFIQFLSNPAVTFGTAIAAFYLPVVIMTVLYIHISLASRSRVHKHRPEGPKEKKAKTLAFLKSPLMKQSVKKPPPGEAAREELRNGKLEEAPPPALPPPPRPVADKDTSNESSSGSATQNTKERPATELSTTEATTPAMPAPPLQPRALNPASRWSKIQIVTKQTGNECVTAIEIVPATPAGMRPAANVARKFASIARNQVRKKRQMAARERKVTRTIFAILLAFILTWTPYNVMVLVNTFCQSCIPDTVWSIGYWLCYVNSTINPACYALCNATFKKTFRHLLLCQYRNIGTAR

| Structure (SMILES) | cell count [1] | inhibition [1] | inhibition of aggregation [2] | nuclei count [2] [%] | inhibition [3] | nuclei count [3] [%] | fluorescence slope [4] | NADPH fluorescence slope [5] | fluorescence slope [6] | inhibition [7] | inhibition [8] |
| --- | --- | --- | --- | --- | --- | --- | --- | --- | --- | --- | --- |
| N#CC(C(=O)CCN1C(=O)C2CC=CCC2C1=O)c1nc2ccccc2[nH]1 (stereo not drawn) | 286 | -5.7% (inactive) | 4.5% (inactive) | 93.8 | -88.1% (inactive) | 123 | -0.524 (inactive) | 5.4e-05 (inactive) | 0.00584 (inactive) | 18.4% (inactive) | 17.1% (inactive) |
| COc1ccc(-c2cc(C(=O)NCCc3ccccc3)no2)cc1OC | 364 | -23% (inactive) | -2.1% (inactive) | 98.3 | -58.5% (inactive) | 105 | -0.298 (inactive) | -2.2e-05 (inactive) | 0.00599 (inactive) | 7.88% (inactive) | -6.93% (inactive) |
| CC1CCCC(C(=O)OCc2ccccc2)N1 (stereo not drawn) | 551 | -10.9% (inactive) | -31.2% (inactive) | 113 | -120% (inactive) | 122 | -0.389 (inactive) | 3.2e-05 (inactive) | 0.00626 (inactive) | 13.2% (inactive) | 20.1% (inactive) |
| S=c1[nH]nc(COc2ccccc2)n1C1CCCCC1 | 552 | 8% (inactive) | 18.7% (inactive) | 91.7 | 48.2% (inactive) | 105 | -0.553 (inactive) | -3e-06 (inactive) | 0.0103 (inactive) | -4.8% (inactive) | 10.9% (inactive) |
| Cc1ccc(S(=O)(=O)c2nc(-c3ccco3)oc2SCC(=O)NCC2CCCO2)cc1 (stereo not drawn) | 822 | -8% (inactive) | 4% (inactive) | 104 | -16.1% (inactive) | 109 | -0.458 (inactive) | -4.2e-05 (inactive) | 0.00374 (inactive) | 15.8% (inactive) | 18.5% (inactive) |
| CCCCn1nnnc1SCC(=O)Nc1cccc(C)n1 | 554 | -46.9% (inactive) | 9% (inactive) | 112 | -47.5% (inactive) | 107 | -0.329 (inactive) | -3.8e-05 (inactive) | 0.00669 (inactive) | -10.8% (inactive) | -6.38% (inactive) |
| CC(C)(C)c1ccccc1NC(=O)c1cccnc1 | 224 | -5.6% (inactive) | 28.5% (inactive) | 91.8 | -81.8% (inactive) | 89.7 | -0.533 (inactive) | -2.2e-05 (inactive) | 0.00439 (inactive) | 15.7% (inactive) | 19.9% (inactive) |
| O=C(c1ccco1)N1CCN(C(=O)C2CCN(S(=O)(=O)c3cccc4nsnc34)CC2)CC1 | 549 | 9.4% (inactive) | 5.1% (inactive) | 104 | 8.2% (inactive) | 96.4 | -0.468 (inactive) | 0.000197 (inactive) | 0.00637 (inactive) | 8.36% (inactive) | 18.1% (inactive) |
| CN1CCN(CC(=O)Nc2ccc(Cl)cc2Cl)CC1 | 445 | -3.5% (inactive) | 0% (inactive) | 103 | 66.8% (inactive) | 78.8 | -0.619 (inactive) | 7.6e-06 (inactive) | 0.00642 (inactive) | 11% (inactive) | 14.7% (inactive) |
| COC(=O)c1ccccc1NC(=O)c1cc(-c2ccc(OC)c(OC)c2)on1 | 443 | -28.4% (inactive) | -3.3% (inactive) | 104 | -29.1% (inactive) | 111 | -0.269 (inactive) | -3.4e-05 (inactive) | 0.00826 (inactive) | 3.07% (inactive) | 5.03% (inactive) |
| O=C(C1CCC1)N1CCc2cc(S(=O)(=O)Nc3ccc4c(c3)OCO4)ccc21 | 606 | 10.1% (inactive) | 18.8% (inactive) | 92 | 3.5% (inactive) | 137 | -0.391 (inactive) | -6.2e-05 (inactive) | 0.0066 (inactive) | 7.48% (inactive) | 13.6% (inactive) |
| Cc1cccc2cc(C#N)c(NCCNC(=O)NC3CCCCC3)nc12 | 463 | -5.1% (inactive) | -41% (inactive) | 85.8 | -40.3% (inactive) | 176 | -0.471 (inactive) | -0.000184 (inactive) | 0.00443 (inactive) | -2.87% (inactive) | 1.15% (inactive) |
| Cn1c(SCC(N)=O)nnc1C1CCN(S(=O)(=O)c2ccccc2C(F)(F)F)CC1 | 554 | -12.3% (inactive) | 4% (inactive) | 88.2 | 33.9% (inactive) | 96.6 | -0.214 (inactive) | -3.4e-05 (inactive) | 0.00588 (inactive) | 10.8% (inactive) | 19.2% (inactive) |
| COc1ccc2nc(C)cc(N3CCOCC3)c2c1 | 401 | -8.1% (inactive) | -8% (inactive) | 104 | -34.7% (inactive) | 84.3 | -0.484 (inactive) | -0.000239 (inactive) | 0.0041 (inactive) | 16.2% (inactive) | 18.7% (inactive) |
| COc1ccc(N2CCN(C(=O)CSc3ccccc3N)CC2)cc1 | 334 | -3% (inactive) | 7.8% (inactive) | 96.1 | -18.9% (inactive) | 106 | -0.501 (inactive) | -0.00016 (inactive) | 0.00478 (inactive) | 4.54% (inactive) | 22.7% (inactive) |
| COc1ccccc1CNC(=O)CCn1c(=O)[nH]c2ccsc2c1=O | 504 | 1.1% (inactive) | 6.6% (inactive) | 111 | 9.6% (inactive) | 110 | -0.266 (inactive) | -3e-05 (inactive) | 0.0062 (inactive) | 16.6% (inactive) | -5.76% (inactive) |
| O=C(NCc1ccco1)c1cc2n(n1)C(C(F)(F)F)CC(c1ccc(F)cc1)N2 (stereo not drawn) | 405 | 6.5% (inactive) | -12.7% (inactive) | 109 | 8.6% (inactive) | 103 | -0.557 (inactive) | -7.3e-06 (inactive) | 0.00537 (inactive) | 3.11% (inactive) | 12.1% (inactive) |
| COC(=O)CCCCCNc1ccc(C(=O)OC)cc1N | 292 | 7.7% (inactive) | 12.1% (inactive) | 92.9 | -71.5% (inactive) | 122 | -0.341 (inactive) | -6.2e-05 (inactive) | 0.00505 (inactive) | 6.15% (inactive) | 18.3% (inactive) |
| O=C(Nc1ccc(S(=O)(=O)NC2CCCC2)cc1)c1cnccn1 | 288 | 1.5% (inactive) | 0.6% (inactive) | 97.1 | -54% (inactive) | 117 | -0.543 (inactive) | -1.1e-05 (inactive) | 0.00448 (inactive) | 10.3% (inactive) | 11.7% (inactive) |
| Cc1ccc(-c2nn(C)c(=O)c3ccccc23)cc1S(=O)(=O)N1CCOCC1 | 595 | -10.5% (inactive) | -24.4% (inactive) | 101 | -64.2% (inactive) | 102 | -0.511 (inactive) | -2.7e-05 (inactive) | 0.0045 (inactive) | 8.97% (inactive) | 30.3% (inactive) |
| Oc1cnc2ccccc2c1CN1CCOCC1 | 354 | 0.4% (inactive) | -24.9% (inactive) | 111 | -45.2% (inactive) | 80.9 | -0.542 (inactive) | -1.4e-05 (inactive) | 0.0061 (inactive) | 18% (inactive) | 10.3% (inactive) |
| COc1ccc2c(c1OC)C(=O)OC2Nn1cncn1 (stereo not drawn) | 334 | -9.5% (inactive) | -11.1% (inactive) | 113 | 1.1% (inactive) | 108 | -0.565 (inactive) | 1.7e-05 (inactive) | 0.00408 (inactive) | 15.9% (inactive) | 22.6% (inactive) |
| Cc1ccc(-c2nn3c(=O)c(C)nnc3s2)cc1 | 571 | -19.6% (inactive) | -0.2% (inactive) | 98.1 | 3.6% (inactive) | 108 | -0.309 (inactive) | -4.6e-06 (inactive) | 0.0056 (inactive) | -12.3% (inactive) | -53.9% (inactive) |
| Cn1cnnc1SCC(=O)Nc1ccccc1Sc1ccccc1 | 740 | 4% (inactive) | -6.3% (inactive) | 93.3 | -36.2% (inactive) | 127 | -0.215 (inactive) | -2.9e-05 (inactive) | 0.00628 (inactive) | 13.5% (inactive) | 8.17% (inactive) |
| COc1ccc(Cl)cc1NC(=O)COc1cccc(-n2cnnn2)c1 | 371 | 1.2% (inactive) | 5.6% (inactive) | 102 | 10.9% (inactive) | 112 | -0.528 (inactive) | -1.9e-05 (inactive) | 0.00451 (inactive) | 6.87% (inactive) | -12.1% (inactive) |
| O=C(NCc1ccco1)Nc1ccc2nsnc2c1 | 683 | -6.1% (inactive) | -22.1% (inactive) | 113 | -138% (inactive) | 119 | -0.445 (inactive) | -2.6e-05 (inactive) | 0.00612 (inactive) | -31.4% (inactive) | -83.7% (inactive) |
| Cn1c(NCc2cccc(Br)c2)nc2ccccc21 | 337 | -4.7% (inactive) | 3% (inactive) | 103 | -6.9% (inactive) | 139 | -0.528 (inactive) | -2.6e-05 (inactive) | 0.00491 (inactive) | 8.28% (inactive) | 14.2% (inactive) |
| O=C1CSC(c2cccc(F)c2)N1c1ccccc1F (stereo not drawn) | 650 | -15.7% (inactive) | 36.5% (inactive) | 118 | -120% (inactive) | 100 | -0.614 (inactive) | 6.1e-06 (inactive) | 0.00376 (inactive) | 15% (inactive) | 18.1% (inactive) |
